In ChEMBL document CHEMBL3608261, “Metabolically programmed iron chelators” (Bioorg Med Chem, 2015):

Key:
Rattus norvegicus [1] = test: Drug metabolism in Sprague-Dawley rat kidney assessed as (S)-4'-(HO)-DADFT-PEAA level at 300 umol/kg, sc up to 8 hrs by HPLC analysis; assay type: ADME, organism-based; details: in vivo
Procedure, shortened: (§1)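 Male Sprague-Dawley rats (250–350 g) got a single sc dose of the monosodium salt at 300 µmol/kg, n=3 per time point. They were killed with CO2 at 0.5, 1, 2, 4 and 8 h. Citrated cardiac-puncture blood was spun to plasma, and liver, kidney, heart and pancreas were frozen. Tissue was homogenized 1:1 in water, given a methanol rinse, held 30 min at −20 °C, centrifuged and filtered. Read-out was reversed-phase HPLC, UV 310 nm.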

Rattus norvegicus [2] = test: Drug metabolism in Sprague-Dawley rat heart assessed as (S)-4'-(HO)-DADFT-PEA level at 300 umol/kg, sc up to 8 hrs by HPLC analysis; assay type: ADME, organism-based; details: in vivo; procedure, shortened: as §1
Rattus norvegicus [3] = test: Iron clearing efficiency in bile duct cannulated Sprague-Dawley rat assessed as clearance of iron in bile at 300 umol/kg, po measured at 3 hrs intervals for up to 48 hrs relative to control; assay type: functional
Procedure, shortened: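 Non-iron-overloaded male Sprague-Dawley rats (400–450 g) with cannulated bile ducts received 300 µmol/kg po or sc. […] Bile was sampled every 3 h for up to 48 h and urine at 24 h intervals. ICE = (treated minus control iron excretion) / theoretical output (2:1 ligand:Fe) × 100 over 48 h. Mean ± SEM.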

Rattus norvegicus [4] = test: Drug metabolism in Sprague-Dawley rat liver assessed as (S)-4'-(HO)-DADFT-PEA level at 300 umol/kg, sc up to 8 hrs by HPLC analysis; assay type: ADME, organism-based; details: in vivo; procedure, shortened: as §1
Rattus norvegicus [5] = test: Drug metabolism in Sprague-Dawley rat liver assessed as (S)-4'-(HO)-DADFT level at 300 umol/kg, sc after 8 hrs; assay type: ADME, organism-based; details: in vivo
Rattus norvegicus [6] = test: Drug metabolism in Sprague-Dawley rat kidney assessed as (S)-4'-(HO)-DADFT-PEA level at 300 umol/kg, sc up to 8 hrs by HPLC analysis; assay type: ADME, organism-based; details: in vivo; procedure, shortened: as §1
Sapajus apella = test: Iron clearing efficiency in […] Cebus apella assessed as clearance of iron in feces at 75 umol/kg, po […] relative to control; assay type: functional
Procedure, shortened: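 Cebus apella monkeys (3.5–6.5 kg) were iron-overloaded with intravenous iron dextran to about 500 mg Fe/kg, reaching serum transferrin saturation of 70–80%. At least 60 days elapsed before use. Chelator was given at 75 µmol/kg po or sc, with the same animals dosed by both routes. Feces and urine were collected at 24 h intervals from 4 days before to 5 days after dosing, and iron was measured by flame absorption spectroscopy. ICE = 2-day post-drug output minus 4-day mean baseline, divided by theoretical output (2:1 ligand:Fe), as %. Mean ± SEM.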

Rattus norvegicus [7] = test: Drug metabolism in Sprague-Dawley rat plasma assessed as (S)-4'-(HO)-DADFT-PEA level at 300 umol/kg, sc up to 8 hrs by HPLC analysis; assay type: ADME, organism-based; details: in vivo; procedure, shortened: as §1
Rattus norvegicus [8] = test: Drug metabolism in Sprague-Dawley rat liver assessed as (S)-4'-(HO)-DADFT-PEAA level at 300 umol/kg, sc up to 8 hrs by HPLC analysis; assay type: ADME, organism-based; details: in vivo; procedure, shortened: as §1
[9] = Drug metabolism in Sprague-Dawley rat plasma assessed as parent compound level at 300 umol/kg, sc after 0.5 hrs by HPLC analysis; assay type: ADME, organism-based; details: read-out: Stability
Procedure, shortened: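 Rats (male Sprague-Dawley, 250–350 g) were dosed sc once with the monosodium salt, 300 µmol/kg, three animals per time point up to 8 h. Plasma came from citrated cardiac blood; liver was frozen after CO2 euthanasia. Parent and metabolites were quantified by HPLC with UV at 310 nm against linear calibration curves (detection limit 0.25 µM, linear 1–1000 µM). Data are means.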

Rattus norvegicus [10] = test: Drug metabolism in Sprague-Dawley rat pancreas assessed as (S)-4'-(HO)-DADFT-PEAA level at 300 umol/kg, sc up to 8 hrs by HPLC analysis; assay type: ADME, organism-based; details: in vivo; procedure, shortened: as §1
Rattus norvegicus [11] = test: Drug metabolism in Sprague-Dawley rat pancreas assessed as (S)-4'-(HO)-DADFT-PEA level at 300 umol/kg, sc up to 8 hrs by HPLC analysis; assay type: ADME, organism-based; details: in vivo; procedure, shortened: as §1
Rattus norvegicus [12] = test: Drug metabolism in Sprague-Dawley rat heart assessed as (S)-4'-(HO)-DADFT-PEAA level at 300 umol/kg, sc up to 8 hrs by HPLC analysis; assay type: ADME, organism-based; details: in vivo; procedure, shortened: as §1
Rattus norvegicus [13] = test: Drug metabolism in Sprague-Dawley rat plasma assessed as (S)-4'-(HO)-DADFT-PEAA level at 300 umol/kg, sc up to 8 hrs by HPLC analysis; assay type: ADME, organism-based; details: in vivo; procedure, shortened: as §1
Rattus norvegicus [14] = test: Iron clearing efficiency in bile duct cannulated Sprague-Dawley rat assessed as clearance of iron in urine at 300 umol/kg, po measured at 3 hrs intervals for up to 48 hrs relative to control; assay type: functional

For `COCCOCCOc1ccc(C2=N[C@@](C)(C(=O)O)CS2)c(O)c1` [SP-420], the Drug metabolism (Rattus norvegicus [1]) was “metabolite_notdetected”, the Drug metabolism (Rattus norvegicus [2]) was “metabolite_detected” and the Activity (Rattus norvegicus [3]) was 97%. For the same molecule, the Drug metabolism (Rattus norvegicus [4]) was “metabolite_detected”, the Drug metabolism (Rattus norvegicus [5]) was “metabolite_notdetected” and the Drug metabolism (Rattus norvegicus [6]) was “metabolite_detected”. The Activity (Sapajus apella) was 93%, the Drug metabolism (Rattus norvegicus [7]) was “metabolite_detected” and the Drug metabolism (Rattus norvegicus [8]) was “metabolite_notdetected”. For the same molecule, the remaining at 0.5 h [9] was 95%, the Drug metabolism (Rattus norvegicus [10]) was “metabolite_notdetected” and the Drug metabolism (Rattus norvegicus [11]) was “metabolite_detected”. The Drug metabolism (Rattus norvegicus [12]) was “metabolite_notdetected”, the Drug metabolism (Rattus norvegicus [13]) was “metabolite_notdetected” and the Activity (Rattus norvegicus [14]) was 3%.
